Results on 96 compounds are retold here after ChEMBL document CHEMBL4513216, “Probing the Open Global Health Chemical Diversity Library for Multistage-Active Starting Points for Next-Generation Antimalarials” (ACS Infect Dis, 2020).

The series can be described thus: Toxicity liver stage against HepG2, at 10uM. Also on record: test concentration 10 uM, cell line HepG2-A16-CD81EGFP. Particulars: human, HepG2-A16-CD81EGFP cells; read-out: INHIBITION
It counts as cell-based. The procedure, abridged: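 Uninfected HepG2-A16-CD81EGFP cells, 3 × 10^3 per well, 1536-well, plated on prespotted compound at 10 μM final, parasite-free screening media added to match infected plates; puromycin 10 μM positive, DMSO 0.5% negative; run in parallel with 48 h PbLuc assay at 37 °C, 5% CO2; viability by CellTiter-Glo luminescence, normalized to controls.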
Take `CCN1CCCC1CNC(=O)c1cc(COc2cccc(F)c2)[nH]n1` (stereo unspecified): the cytotoxicity at 10 µM is -5.96%.

In the case of `O=C(c1cccc(C2CCNC2)c1)N1CCC(c2ncc[nH]2)CC1` (stereo unspecified), the cytotoxicity at 10 µM was -5.03%. The result for `Cc1ccoc1C(=O)N1C[C@@H](OCC2CCOCC2)[C@H]2OCCC[C@H]21` reads 4.11%; that for `COCCN1CC(Nc2nc(C3CCCC3)nc3c2cnn3C)CC1=O` (stereo unspecified), -1.18%; that for `COCC(=O)N1CCCC2(CCN(c3ccsc3)C2=O)C1` (stereo unspecified), 6.66%. As for `CNC(=O)C1CN(c2ncccn2)CCN1Cc1ccccc1` (stereo unspecified), the figure is 14.3%. As for `Cc1nc(CN2CCC3(CCCN(Cc4ccoc4)C3)C2=O)cs1` (stereo unspecified), the figure is -0.142%; as for `O=C1CN(c2ccc(CNC(=O)NCCO)cc2)CCN1`, -2.38%; as for `Cc1occc1C(=O)NCC(=O)N(C)CCCOc1ccccc1`, -50.2%. Take `CCOc1ccc(-c2cc(CCN)ccc2OC)cc1`: the cytotoxicity at 10 µM amounted to 1.63%.

With `CCCN1CCC(N2CCOC(Cc3cccc(OC)c3)C2)CC1` (stereo unspecified), the cytotoxicity at 10 µM was determined as 8.69%. The result for `COc1ccccc1CCN(C)C(C)c1nc(-c2cccnc2)no1` (stereo unspecified) reads -2.04%. As for `CCCC(=O)n1ccn(S(=O)(=O)c2ccc(C)cc2)c1=O`, the figure is 8.08%; as for `CS(=O)(=O)N1CCCC12CCN(Cc1nccs1)CC2`, 8.1%. The result for `Cc1ccc(=O)n(CC2(O)CCN(Cc3cnn(C)c3)CC2)n1` reads 3.12%; that for `N#Cc1ccc(N2CCCC2Cn2cncn2)nc1` (stereo unspecified), 6.05%.

On to `COc1ccccc1CC(C)(C)NC(=O)CC(F)(F)F`, for which the cytotoxicity at 10 µM was found to be 6.08%. As to `CSc1ncccc1C(=O)N1C[C@@H]2CC[C@H]1CN(c1ncccn1)C2`, the cytotoxicity at 10 µM was -4.03%. As for `CCNC(=O)CCc1c(C)nc2cc(O)nn2c1C`, the figure is -12.6%; as for `CCc1n[nH]c(C(=O)N2CCCC3(CN(C)C(=O)O3)C2)c1C` (stereo unspecified), -44.7%; as for `CC(=O)Nc1ccc(C(=O)Nc2cnc3n2CCCC3)cc1C`, 0.271%. As for `COc1cccc(OC)c1-c1ccnc2cc(CC(=O)NC(C)C)nn12`, the figure is -8.05%; as for `CC(Cn1cccn1)NCc1csc(COc2ccc(F)cc2)n1` (stereo unspecified), 5.84%. `Nc1nc(O)cc(N2CCC(c3cc(Cc4ccccc4)n[nH]3)CC2)n1`: the cytotoxicity at 10 µM came to 1.85%. As for `Cc1nc(C2CCN(C(=O)c3ccnn3C)CC2)c2sccn12`, the figure is -10.7%. The result for `COC[C@@]12CCO[C@@H]1CCN(C(=O)C1CC(F)(F)C1)C2` reads -97.4%; that for `Cc1cnc(-c2nc(O)c3c(n2)CN(C(=O)C2CCCC2)CC3)cn1`, -1.39%. The result for `Cc1ccnc(NC(=O)c2c(C)oc(C)c2C)c1` reads 17.2%; that for `Cc1nc(CN2C(=O)CCC23CCN(Cc2ccco2)CC3)cs1`, -105%.

As for `Cc1ccc2nc(CN3CCN(C4CCCCC4)C(=O)C3)cc(O)c2c1`, the cytotoxicity at 10 µM was determined as 12.9%.

In the case of `O=C(NCC1CCOCC1)[C@H]1C[C@@H]2CCN(Cc3ccccc3)C[C@H]2O1`, the cytotoxicity at 10 µM was found to be 1.03%. As for `CCc1ccc(S(=O)(=O)N2CCCC(c3ncc[nH]3)C2)s1` (stereo unspecified), the figure is 12.8%; as for `Cc1ccc(N2CC[C@H]3O[C@H](C(=O)NCc4ccco4)CC[C@H]32)nn1`, -71.9%; as for `O=C(c1cccnc1)N1CCOC(c2ccc(-c3cncnc3)cn2)C1` (stereo unspecified), -16%. The result for `Cn1cc(CN2C[C@@H]3COC[C@]3(C(=O)NCc3ccccn3)C2)cn1` reads -1.07%; that for `O=C(C1CC1)N1CCC(Oc2ccccc2Cl)CC1`, 25.6%. As for `CC(C)c1noc(CCCC(=O)N2CCN(C)CC2c2ccccc2)n1` (stereo unspecified), the figure is -2.89%; as for `CC(C1CC1)N(C)Cc1nnc(-c2ccco2)o1` (stereo unspecified), -2.14%.

As to `COc1nc2ccccc2cc1CN1CCC(CNS(C)(=O)=O)C1` (stereo unspecified), the cytotoxicity at 10 µM was -2.7%. The result for `O=C1CC(c2cccc(O)c2)c2c(c(C(=O)O)cn2-c2ccccc2)N1` (stereo unspecified) reads 1%; that for `COCC1CC2(CCN(c3ccccn3)CC2)CN1C(C)C` (stereo unspecified), -110%; that for `Cc1cccc(CN2CCCCC2c2n[nH]cc2-c2cc(C)no2)c1` (stereo unspecified), 6.5%. For the compound `CC(C)c1ccc(NS(=O)(=O)C=c2[nH]c(=O)n3cccc3c2=O)cc1`, the cytotoxicity at 10 µM was -4.55%. Regarding `Cc1cc(CN(C)C(=O)NC2CCN(c3ncccn3)CC2)no1`, the cytotoxicity at 10 µM was -12.8%. The result for `O=C1CC[C@H]2CN(c3ncc(F)cn3)CC[C@H]2N1CCc1ccccn1` reads 4.83%; that for `CCn1ncc(C(=O)N2CCN(CC3CCCO3)CC2)c1C` (stereo unspecified), -11.6%; that for `CCc1noc(C(C)N2CCN(CCc3ccncc3)CC2)n1` (stereo unspecified), 1.6%.

On to `O=C(CN1CCOC1=O)N(Cc1ccccc1)Cc1nccs1`, for which the cytotoxicity at 10 µM stood at 0.84%. As for `COC(=O)C(c1ccccc1)N(C)C(=O)c1ccnc(C)n1` (stereo unspecified), the figure is 1.4%. As to `CN(C)C(=O)C1CN(Cc2ccc(C#N)cc2F)c2ccccc2O1` (stereo unspecified), the cytotoxicity at 10 µM was determined as 7.14%. As for `Cc1cnn(C2CN(CC(=O)NCCc3c[nH]c4ccccc34)C2)c1`, the figure is -4.01%; as for `O=S(=O)(NCCc1nnc2ccccn12)c1cccnc1`, 1.9%; as for `CN(Cc1ccoc1)C(=O)CN1C(=O)OC(C)(C)C1=O`, -128%. The result for `Nc1nnnn1NCc1cccc2ccccc12` reads 10.4%; that for `CC(CNC(=O)c1ccc(C#N)cc1)N1CCc2ccccc21` (stereo unspecified), 2.84%; that for `CN(C)C(=O)CN1C[C@H]2CN(Cc3cccc(F)c3)C(=O)[C@H]2C1`, -79.5%.

Consider `CC(=O)N(C)CC(=O)Nc1cc(C(F)(F)F)c[nH]c1=O`, for which the cytotoxicity at 10 µM is 4.57%. The result for `CC(C)N(C)Cc1cn2c(n1)CN(C(=O)Cc1ccsc1)CC2` reads -11.1%; that for `Cc1ccc(C(C)NC(=O)N2CCCN(CC(F)F)CC2)s1` (stereo unspecified), 3.44%. Regarding `Cc1ccsc1CN1C[C@@H]2COC[C@]2(CNC(=O)c2ccco2)C1`, the cytotoxicity at 10 µM was -95.5%.

With `Cc1ncccc1-c1cc2cccnc2n1CCCNC(=O)C1CC1`, the cytotoxicity at 10 µM turned out to be 2.18%. The result for `COc1cc(OC)cc(C(=O)NCc2nn(C)c3c2COCC3)c1` reads 6.17%; that for `Cc1cc(C)n(CC(=O)N2CCC(NS(=O)(=O)c3ccccc3)CC2)n1`, 4.59%; that for `Cc1cccc(Nc2c(C#N)c(=O)n(C)c(=O)n2C)c1`, -7.48%. Regarding `CN(C)C(=O)CN1CCC2(CCCN(Cc3cccn3C)C2)C1=O` (stereo unspecified), the cytotoxicity at 10 µM was determined as 11.3%.

`CC(c1ccc(Cl)cc1)N1CCN(CCS(N)(=O)=O)CC1` (stereo unspecified): the cytotoxicity at 10 µM was -1.37%.

Consider `CCCc1ccc2oc(C(=O)N3CCN(CCOC)CC3)c(C)c2c1`, for which the cytotoxicity at 10 µM is -8.36%. As for `O=C(NCc1nn(-c2ccccc2)c2c1CCC2)N1CCSCC1`, the figure is -4.89%; as for `O=C(C1CCC2(CCN(Cc3cccnc3)CC2)CO1)N1CCCC1` (stereo unspecified), -108%; as for `Fc1cccc(CN2C[C@@H]3CN(Cc4ccccn4)C[C@@H]3C2)c1`, -1.07%. As for `Clc1cc(N2CCN3CCCCC3C2)nc2[nH]ccc12` (stereo unspecified), the figure is -9.74%. For the compound `COCCN1C(=O)c2ccc(C(=O)NCCc3c[nH]cn3)cc2C1=O`, the cytotoxicity at 10 µM was -7.13%.

For the compound `CC(C)C1CN(C(=O)c2cc(C3CC3)n[nH]2)CCC(=O)N1CC1CC1` (stereo unspecified), the cytotoxicity at 10 µM was -9.55%. As for `CNC(=O)C1CCCN(C(=O)OC)C1` (stereo unspecified), the figure is -6.06%; as for `CNC(=O)CN1CC[C@H]2CN(C(=O)c3ccoc3)C[C@H]2C1`, -2.8%. As for `O=C(NC1CCC1)C1CCC2(CN(C(=O)c3ccco3)C2)O1` (stereo unspecified), the cytotoxicity at 10 µM was -144%. `Cc1cc(N2CCC(N3CCOCC3)C2)n2nc(C)c(C)c2n1` (stereo unspecified): the cytotoxicity at 10 µM is 3.9%. As for `Cc1cc(N2CCCC2)nc(N(C)CCO)c1C#N`, the figure is 0.252%. The result for `CCCc1n[nH]c(=O)n1Cc1ccccc1F` reads 2.24%. As for `Cn1ccnc1CN1CCC2(CC1)COCCN(c1ncccn1)C2`, the figure is 11.3%. In the case of `CCc1c(C)sc2c1c(N)nc(=O)n2CCN1CCCCC1`, the cytotoxicity at 10 µM was found to be 9.49%. With `Cc1cc(C)n(CC2CN(CC(=O)NCc3cccs3)CCO2)n1` (stereo unspecified), the cytotoxicity at 10 µM is -9.89%. The result for `Cn1cc(CN2CCC(c3[nH]ncc3S(C)(=O)=O)C2)cn1` (stereo unspecified) reads -4.55%; that for `Cc1nn(C)cc1Cn1c(=O)cnc2ccccc21`, 7.8%. The result for `Cc1nc(N2CCN(C(=O)CC3CCCC3)CC2)c2cnn(C)c2n1` reads 6.24%; that for `c1c[nH]c2nc(C3CCNC3)nc-2c1` (stereo unspecified), 10.3%. As for `CCn1c(C(=O)N2CCN(C(=O)NC(C)C)CC2)cc2ccccc21`, the figure is -1.94%. With `COc1cccc(NC(=O)N2CCC(O)(C(F)(F)F)C2)c1` (stereo unspecified), the cytotoxicity at 10 µM was found to be 3.2%. The result for `Cc1cnc(N2CCc3c(CN(C)Cc4ccco4)cncc3C2)nc1` reads 4.15%; that for `O=C(NCC(O)COc1cccc(F)c1)c1ccoc1` (stereo unspecified), -2.56%. The result for `CCC(C)C(=O)N(C)Cc1cc(F)ccc1N1CCC(OC)CC1` (stereo unspecified) reads -5.41%; that for `COc1ccccc1C1(CNc2ccnc(C(=O)N(C)C)c2)CC1`, -1.67%. The result for `CN(Cc1ccco1)C(=O)NCC(c1cccs1)N(C)C` (stereo unspecified) reads 4.38%; that for `COCC(=O)N1CCC2(CCN(c3cnn(C)c3)C2=O)C1` (stereo unspecified), 0.486%. Take `O=C(C1CCCC1)N1CCC2(CC1)COCCN2CC1CC1`: the cytotoxicity at 10 µM was found to be 5.01%. The result for `CC/C=C(\C)CN1CCC(CNC(=O)c2ccnc(N)c2)C1` (stereo unspecified) reads 8.32%.
